From ChEMBL document CHEMBL1649436, “Antiviral activity of MK-4965, a novel nonnucleoside reverse transcriptase inhibitor” (Antimicrob Agents Chemother, 2009)

Tests used:
[1] = system: Plasma; assay: Plasma protein binding in healthy human at 200 mg/kg; type: ADME, organism-based; set-up: dose 200 mg/kg; details: in vivo
[2] = system: Human immunodeficiency virus 1; assay: Antiviral activity against HIV1 isolate R8 harboring wild type reverse transcriptase infected in human MT4 cells assessed as inhibition of viral replication after 72 hrs in presence of 50% human serum; type: functional; details: Human immunodeficiency virus 1, isolate R8, MT4, 72 h
Summary of the method: (§1)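 Multiple-cycle assay: MT-4 cells (2.5 × 10^5) infected with R8-based virus at low MOI, no inhibitor, 24 h at 37°C, 5% CO2; washed, reseeded at 5 × 10^4 cells in RPMI 1640 with 10% FBS or 50% type AB human serum; threefold serial dilutions from 833 nM to 0.32 nM; 72 h; p24 in medium by AlphaScreen; EC95 = lowest concentration giving ≥95% p24 reduction versus untreated.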

[3] = system: Human immunodeficiency virus 1; assay: Antiviral activity against HIV1 isolate R8 harboring reverse transcriptase Y181C mutant infected in human MT4 cells assessed as inhibition of viral replication after 72 hrs in presence of 10% FBS; type: functional; details: Human immunodeficiency virus 1, isolate R8, MT4, 72 h; summary of the method: as §1
[4] = system: Human immunodeficiency virus 1; assay: Antiviral activity against HIV1 isolate R8 harboring reverse transcriptase K103N mutant infected in human MT4 cells assessed as inhibition of viral replication after 72 hrs in presence of 10% FBS; type: functional; details: Human immunodeficiency virus 1, isolate R8, MT4, 72 h; summary of the method: as §1
[5] = system: Plasma; assay: Plasma protein binding in HIV1 infected patient; type: ADME, cell-free; details: human
[6] = system: Human immunodeficiency virus 1; assay: Antiviral activity against HIV1 isolate R8 harboring reverse transcriptase K103N and Y181C mutant infected in human MT4 cells assessed as inhibition of viral replication after 72 hrs in presence of 50% human serum; type: functional; details: Human immunodeficiency virus 1, isolate R8, MT4, 72 h; summary of the method: as §1
[7] = system: Human immunodeficiency virus 1; assay: Antiviral activity against HIV1 isolate R8 harboring reverse transcriptase Y181C mutant infected in human MT4 cells assessed as inhibition of viral replication after 72 hrs in presence of 50% human serum; type: functional; details: Human immunodeficiency virus 1, isolate R8, MT4, 72 h; summary of the method: as §1
[8] = system: Human immunodeficiency virus 1; assay: Antiviral activity against HIV1 isolate R8 harboring reverse transcriptase K103N mutant infected in human MT4 cells assessed as inhibition of viral replication after 72 hrs in presence of 50% human serum; type: functional; details: Human immunodeficiency virus 1, isolate R8, MT4, 72 h; summary of the method: as §1
[9] = system: Human immunodeficiency virus 1; assay: Antiviral activity against HIV1 isolate R8 harboring wild type reverse transcriptase infected in human MT4 cells assessed as inhibition of viral replication after 72 hrs in presence of 10% FBS; type: functional; details: Human immunodeficiency virus 1, isolate R8, MT4, 72 h; summary of the method: as §1
[10] = system: Human immunodeficiency virus 1; assay: Antiviral activity against HIV1 isolate R8 harboring reverse transcriptase K103N and Y181C mutant infected in human MT4 cells assessed as inhibition of viral replication after 72 hrs in presence of 10% FBS; type: functional; details: Human immunodeficiency virus 1, isolate R8, MT4, 72 h; summary of the method: as §1
[11] = system: Human immunodeficiency virus 1; assay: Antiviral activity against HIV1 isolate R8 harboring reverse transcriptase Y181I mutant relative to drug-sensitive HIV1 CNDO; type: functional
[12] = system: Human immunodeficiency virus 1; assay: Antiviral activity against HIV1 isolate R8 harboring reverse transcriptase K101P mutant relative to drug-sensitive HIV1 CNDO; type: functional
[13] = system: Human immunodeficiency virus 1; assay: Antiviral activity against HIV1 isolate R8 harboring reverse transcriptase L100I and K103N mutant relative to drug-sensitive HIV1 CNDO; type: functional
[14] = system: Human immunodeficiency virus 1; assay: Antiviral activity against HIV1 isolate R8 harboring reverse transcriptase M230L mutant relative to drug-sensitive HIV1 CNDO; type: functional
[15] = system: Human immunodeficiency virus 1; assay: Antiviral activity against HIV1 isolate R8 harboring reverse transcriptase Y181C and K103N mutant relative to drug-sensitive HIV1 CNDO; type: functional
[16] = system: Human immunodeficiency virus 1; assay: Ratio of EC95 for HIV1 isolate R8 harboring reverse transcriptase K103N and Y181C mutant in presence of 50% human serum to EC95 for HIV1 isolate R8 harboring wild type reverse transcriptase in presence of 50% human serum; type: functional
Summary of the method: (§2)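 Ratios of EC95 values from the MT-4 multiple-cycle assay: R8 variants infected 24 h at low MOI, then reseeded in RPMI 1640 with 10% FBS or 50% type AB human serum with threefold dilutions (833–0.32 nM) for 72 h; p24 by AlphaScreen; EC95 = lowest concentration cutting p24 ≥95% versus untreated controls.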

[17] = system: Human immunodeficiency virus 1; assay: Ratio of EC95 for HIV1 isolate R8 harboring reverse transcriptase K103N mutant in presence of 50% human serum to EC95 for HIV1 isolate R8 harboring wild type reverse transcriptase in presence of 50% human serum; type: functional; summary of the method: as §2
[18] = system: Human immunodeficiency virus 1; assay: Ratio of EC95 for HIV1 isolate R8 harboring reverse transcriptase Y181C mutant in presence of 50% human serum to EC95 for HIV1 isolate R8 harboring wild type reverse transcriptase in presence of 50% human serum; type: functional; summary of the method: as §2
[19] = system: Human immunodeficiency virus 1; assay: Antiviral activity against HIV1 isolate R8 harboring reverse transcriptase F227C mutant relative to drug-sensitive HIV1 CNDO; type: functional

| Compound | Activity [1] [%] | EC95 [2] [nM] | EC95 [3] [nM] | EC95 [4] [nM] | Activity [5] [%] | EC95 [6] [nM] | EC95 [7] [nM] | EC95 [8] [nM] | EC95 [9] [nM] | EC95 [10] [nM] | fold change (FC) [11] | fold change (FC) [12] | fold change (FC) [13] | fold change (FC) [14] | fold change (FC) [15] | fold change (FC) [16] | fold change (FC) [17] | fold change (FC) [18] | fold change (FC) [19] |
| --- | --- | --- | --- | --- | --- | --- | --- | --- | --- | --- | --- | --- | --- | --- | --- | --- | --- | --- | --- |
| O=C1Nc2ccc(Cl)cc2[C@@](C#CC2CC2)(C(F)(F)F)O1 [EFAVIRENZ] | > 99.5 | 38 | 8.4 | 245 | > 99.5 | 3390 | 89 | 1730 | 3.8 | 322 | – | – | – | – | – | – | – | – | – |
| Cc1cc(C#N)cc(C)c1Oc1nc(Nc2ccc(C#N)cc2)nc(N)c1Br [ETRAVIRINE] | > 99.5 | 38 | 26 | 6 | > 99.5 | 542 | 266 | 43 | 4 | 56 | > 10 | > 10 | > 10 | > 10 | > 10 | 14 | 1.1 | 7 | > 10 |
